Data reported in ChEMBL document CHEMBL2057152, “Synthesis and antibacterial activity against Clostridium difficile of novel demethylvancomycin derivatives” (2012).
Converted amounts (≈) assume the structure as drawn.

Experiments:
Assay type in all cases: functional
Clostridioides difficile [1] = test: Ratio of MIC for demethylvancomycin to compound MIC for Clostridium difficile ATCC 700792 after 16 hrs by two-fold serial dilution method
Clostridioides difficile [2] = test: Ratio of MIC for vancomycin to compound MIC for Clostridium difficile ATCC 700057 after 16 hrs by two-fold serial dilution method
Clostridioides difficile [3] = test: Ratio of MIC for demethylvancomycin to compound MIC for Clostridium difficile ATCC 700057 after 16 hrs by two-fold serial dilution method
Clostridioides difficile [4] = test: Ratio of MIC for demethylvancomycin to compound MIC for Clostridium difficile ATCC 43255 after 16 hrs by two-fold serial dilution method
Enterococcus faecalis [5] = test: Antibacterial activity against Enterococcus faecalis ATCC 700802 after 16 hrs by two-fold serial dilution method; conditions: ATCC 700802, 16 h
Method in brief: (§1)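 CLSI agar dilution MIC. Compounds are dissolved in 50% water in DMSO as a stock, twofold serially diluted in sterile water, then diluted 10-fold into Mueller-Hinton agar. Organisms are grown in MH broth at 35 °C for 8 h and adjusted to 0.5 McFarland. They are applied to the drug-containing plates by multipoint inoculator and incubated at 35 °C for 16 h. Vancomycin and demethylvancomycin serve as controls.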

Clostridioides difficile [6] = test: Ratio of MIC for vancomycin to compound MIC for Clostridium difficile ATCC 700792 after 16 hrs by two-fold serial dilution method
Clostridioides difficile [7] = test: Antibacterial activity against Clostridium difficile ATCC 700792 after 16 hrs by two-fold serial dilution method; conditions: ATCC 700792, 16 h; method in brief: as §1
Clostridioides difficile [8] = test: Antibacterial activity against Clostridium difficile ATCC 700057 after 16 hrs by two-fold serial dilution method; conditions: ATCC 700057, 16 h; method in brief: as §1
Clostridioides difficile [9] = test: Ratio of MIC for vancomycin to compound MIC for Clostridium difficile ATCC 43255 after 16 hrs by two-fold serial dilution method
[10] = Antibacterial activity against Clostridium difficile ATCC 43255 after 16 hrs by two-fold serial dilution method; conditions: Clostridioides difficile, ATCC 43255, 16 h; method in brief: as §1
Clostridioides difficile [11] = test: Ratio of MIC for vancomycin to compound MIC for Clostridium difficile IQCC 23903 after 16 hrs by two-fold serial dilution method
Clostridioides difficile [12] = test: Ratio of MIC for demethylvancomycin to compound MIC for Clostridium difficile IQCC 23903 after 16 hrs by two-fold serial dilution method
Clostridioides difficile [13] = test: Antibacterial activity against Clostridium difficile IQCC 23903 after 16 hrs by two-fold serial dilution method; conditions: IQCC 23903, 16 h; method in brief: as §1
Enterococcus faecalis [14] = test: Ratio of MIC for demethylvancomycin to compound MIC for Enterococcus faecalis ATCC 700802 after 16 hrs by two-fold serial dilution method
Enterococcus faecalis [15] = test: Ratio of MIC for vancomycin to compound MIC for Enterococcus faecalis ATCC 700802 after 16 hrs by two-fold serial dilution method

Q: For `CC(C)C[C@@H](N)C(=O)N[C@H]1C(=O)N[C@@H](CC(N)=O)C(=O)N[C@H]2C(=O)N[C@H]3C(=O)N[C@H](C(=O)N[C@H](C(=O)O)c4cc(O)cc(O)c4-c4cc3ccc4O)[C@H](O)c3ccc(c(Cl)c3)Oc3cc2cc(c3O[C@@H]2O[C@H](CO)[C@@H](O)[C@H](O)[C@H]2O[C@H]2C[C@](C)(NCc3ccc(Cl)cc3)[C@H](O)[C@H](C)O2)Oc2ccc(cc2Cl)[C@H]1O`, which Ratio (Clostridioides difficile [1]) is on record?
A: 2

Q: What about the Ratio (Clostridioides difficile [2]) of the same compound?
A: 2

Q: What about the Ratio (Clostridioides difficile [3]) of the same compound?
A: 2

Q: What about the Ratio (Clostridioides difficile [4]) of the same compound?
A: 2

Q: And the MIC (Enterococcus faecalis [5])?
A: 16 µg/mL (≈ 10.3 µM)

Q: What about the Ratio (Clostridioides difficile [6]) of the same compound?
A: 2

Q: And the MIC (Clostridioides difficile [7])?
A: 0.25 µg/mL (≈ 0.16 µM)

Q: What about the MIC (Clostridioides difficile [8]) of the same compound?
A: 0.5 µg/mL (≈ 0.321 µM)

Q: And the Ratio (Clostridioides difficile [9])?
A: 2

Q: What about the MIC [10] of the same compound?
A: 0.25 µg/mL (≈ 0.16 µM)

Q: And the Ratio (Clostridioides difficile [11])?
A: 2

Q: What about the Ratio (Clostridioides difficile [12]) of the same compound?
A: 2

Q: And the MIC (Clostridioides difficile [13])?
A: 0.25 µg/mL (≈ 0.16 µM)

Q: Which Ratio (Clostridioides difficile [1]) does the source give for `CC(C)C[C@@H](N)C(=O)N[C@H]1C(=O)N[C@@H](CC(N)=O)C(=O)N[C@H]2C(=O)N[C@H]3C(=O)N[C@H](C(=O)N[C@H](C(=O)O)c4cc(O)cc(O)c4-c4cc3ccc4O)[C@H](O)c3ccc(c(Cl)c3)Oc3cc2cc(c3O[C@@H]2O[C@H](CO)[C@@H](O)[C@H](O)[C@H]2O[C@H]2C[C@](C)(NCc3ccc(Br)cc3)[C@H](O)[C@H](C)O2)Oc2ccc(cc2Cl)[C@H]1O` here?
A: 2

Q: What about the Ratio (Clostridioides difficile [2]) of the same compound?
A: 2

Q: What about the Ratio (Clostridioides difficile [3]) of the same compound?
A: 2

Q: And the Ratio (Clostridioides difficile [4])?
A: 2

Q: What about the MIC (Enterococcus faecalis [5]) of the same compound?
A: 8 µg/mL (≈ 4.99 µM)

Q: And the Ratio (Clostridioides difficile [6])?
A: 2

Q: And the MIC (Clostridioides difficile [7])?
A: 0.25 µg/mL (≈ 0.156 µM)

Q: What about the MIC (Clostridioides difficile [8]) of the same compound?
A: 0.25 µg/mL (≈ 0.156 µM)

Q: What about the Ratio (Clostridioides difficile [9]) of the same compound?
A: 2

Q: What about the MIC [10] of the same compound?
A: 0.25 µg/mL (≈ 0.156 µM)

Q: What about the Ratio (Clostridioides difficile [11]) of the same compound?
A: 2

Q: What about the Ratio (Clostridioides difficile [12]) of the same compound?
A: 2

Q: What about the MIC (Clostridioides difficile [13]) of the same compound?
A: 0.25 µg/mL (≈ 0.156 µM)

Q: What does the source list for `CC(C)C[C@@H](N)C(=O)N[C@H]1C(=O)N[C@@H](CC(N)=O)C(=O)N[C@H]2C(=O)N[C@H]3C(=O)N[C@H](C(=O)N[C@H](C(=O)O)c4cc(O)cc(O)c4-c4cc3ccc4O)[C@H](O)c3ccc(c(Cl)c3)Oc3cc2cc(c3O[C@@H]2O[C@H](CO)[C@@H](O)[C@H](O)[C@H]2O[C@H]2C[C@](C)(NCc3ccc4ccccc4c3)[C@H](O)[C@H](C)O2)Oc2ccc(cc2Cl)[C@H]1O`?
A: Ratio (Clostridioides difficile [1]): 2; Ratio (Clostridioides difficile [2]): 2; Ratio (Clostridioides difficile [3]): 2; Ratio (Clostridioides difficile [4]): 2; MIC (Enterococcus faecalis [5]): 16 µg/mL (≈ 10.2 µM); Ratio (Clostridioides difficile [6]): 2; MIC (Clostridioides difficile [7]): 0.125 µg/mL (≈ 0.0793 µM); MIC (Clostridioides difficile [8]): 0.25 µg/mL (≈ 0.159 µM); Ratio (Clostridioides difficile [9]): 2; MIC [10]: 0.25 µg/mL (≈ 0.159 µM); Ratio (Clostridioides difficile [11]): 2; Ratio (Clostridioides difficile [12]): 2; MIC (Clostridioides difficile [13]): 0.25 µg/mL (≈ 0.159 µM)

Q: What does the source list for `CC(C)C[C@@H](N)C(=O)N[C@H]1C(=O)N[C@@H](CC(N)=O)C(=O)N[C@H]2C(=O)N[C@H]3C(=O)N[C@H](C(=O)N[C@H](C(=O)O)c4cc(O)cc(O)c4-c4cc3ccc4O)[C@H](O)c3ccc(c(Cl)c3)Oc3cc2cc(c3O[C@@H]2O[C@H](CO)[C@@H](O)[C@H](O)[C@H]2O[C@H]2C[C@](C)(NCc3c4ccccc4cc4ccccc34)[C@H](O)[C@H](C)O2)Oc2ccc(cc2Cl)[C@H]1O`?
A: Ratio (Clostridioides difficile [1]): 2; Ratio (Clostridioides difficile [2]): 2; Ratio (Clostridioides difficile [3]): 2; Ratio (Clostridioides difficile [4]): 2; MIC (Enterococcus faecalis [5]): 2 µg/mL (≈ 1.23 µM); Ratio (Clostridioides difficile [6]): 2; MIC (Clostridioides difficile [7]): 0.25 µg/mL (≈ 0.154 µM); MIC (Clostridioides difficile [8]): 0.5 µg/mL (≈ 0.308 µM); Ratio (Clostridioides difficile [9]): 2; MIC [10]: 0.25 µg/mL (≈ 0.154 µM); Ratio (Clostridioides difficile [11]): 2; Ratio (Clostridioides difficile [12]): 2; MIC (Clostridioides difficile [13]): 0.25 µg/mL (≈ 0.154 µM)

Q: Which Ratio (Clostridioides difficile [1]) does the source give for `CCCCCCCN[C@@]1(C)C[C@H](O[C@H]2[C@H](Oc3c4cc5cc3Oc3ccc(cc3Cl)[C@@H](O)[C@@H](NC(=O)[C@H](N)CC(C)C)C(=O)N[C@@H](CC(N)=O)C(=O)N[C@H]5C(=O)N[C@H]3C(=O)N[C@H](C(=O)N[C@H](C(=O)O)c5cc(O)cc(O)c5-c5cc3ccc5O)[C@H](O)c3ccc(c(Cl)c3)O4)O[C@H](CO)[C@@H](O)[C@@H]2O)O[C@@H](C)[C@H]1O` here?
A: 2

Q: What about the Ratio (Clostridioides difficile [2]) of the same compound?
A: 2

Q: What about the Ratio (Clostridioides difficile [3]) of the same compound?
A: 2

Q: What about the Ratio (Clostridioides difficile [4]) of the same compound?
A: 2

Q: And the MIC (Enterococcus faecalis [5])?
A: 8 µg/mL (≈ 5.22 µM)

Q: And the Ratio (Clostridioides difficile [6])?
A: 2

Q: What about the MIC (Clostridioides difficile [7]) of the same compound?
A: 0.5 µg/mL (≈ 0.326 µM)

Q: What about the MIC (Clostridioides difficile [8]) of the same compound?
A: 0.25 µg/mL (≈ 0.163 µM)

Q: And the Ratio (Clostridioides difficile [9])?
A: 2

Q: And the MIC [10]?
A: 0.5 µg/mL (≈ 0.326 µM)

Q: What about the Ratio (Clostridioides difficile [11]) of the same compound?
A: 2

Q: And the Ratio (Clostridioides difficile [12])?
A: 2

Q: What about the MIC (Clostridioides difficile [13]) of the same compound?
A: 0.25 µg/mL (≈ 0.163 µM)

Q: With `CCCCCCCCCCCN[C@@]1(C)C[C@H](O[C@H]2[C@H](Oc3c4cc5cc3Oc3ccc(cc3Cl)[C@@H](O)[C@@H](NC(=O)[C@H](N)CC(C)C)C(=O)N[C@@H](CC(N)=O)C(=O)N[C@H]5C(=O)N[C@H]3C(=O)N[C@H](C(=O)N[C@H](C(=O)O)c5cc(O)cc(O)c5-c5cc3ccc5O)[C@H](O)c3ccc(c(Cl)c3)O4)O[C@H](CO)[C@@H](O)[C@@H]2O)O[C@@H](C)[C@H]1O` as the compound, how does the MIC (Enterococcus faecalis [5]) read?
A: 0.5 µg/mL (≈ 0.315 µM)

Q: And the Ratio (Enterococcus faecalis [14])?
A: 64

Q: What about the Ratio (Enterococcus faecalis [15]) of the same compound?
A: 64

Q: And the MIC (Clostridioides difficile [7])?
A: 0.5 µg/mL (≈ 0.315 µM)

Q: And the MIC (Clostridioides difficile [8])?
A: 0.5 µg/mL (≈ 0.315 µM)

Q: And the MIC [10]?
A: 0.5 µg/mL (≈ 0.315 µM)

Q: What about the MIC (Clostridioides difficile [13]) of the same compound?
A: 0.5 µg/mL (≈ 0.315 µM)

Q: Which Ratio (Clostridioides difficile [1]) does the source give for `CC(C)C[C@@H](N)C(=O)N[C@H]1C(=O)N[C@@H](CC(N)=O)C(=O)N[C@H]2C(=O)N[C@H]3C(=O)N[C@H](C(=O)N[C@H](C(=O)O)c4cc(O)cc(O)c4-c4cc3ccc4O)[C@H](O)c3ccc(c(Cl)c3)Oc3cc2cc(c3O[C@@H]2O[C@H](CO)[C@@H](O)[C@H](O)[C@H]2O[C@H]2C[C@](C)(NCCC(C)CC(C)(C)C)[C@H](O)[C@H](C)O2)Oc2ccc(cc2Cl)[C@H]1O` (stereo not given in full) here?
A: 2

Q: What about the Ratio (Clostridioides difficile [2]) of the same compound?
A: 2

Q: What about the Ratio (Clostridioides difficile [3]) of the same compound?
A: 2

Q: What about the Ratio (Clostridioides difficile [4]) of the same compound?
A: 2

Q: What about the MIC (Enterococcus faecalis [5]) of the same compound?
A: 8 µg/mL (≈ 5.12 µM)

Q: What about the Ratio (Clostridioides difficile [6]) of the same compound?
A: 2

Q: What about the MIC (Clostridioides difficile [7]) of the same compound?
A: 0.5 µg/mL (≈ 0.32 µM)

Q: And the MIC (Clostridioides difficile [8])?
A: 0.25 µg/mL (≈ 0.16 µM)

Q: What about the Ratio (Clostridioides difficile [9]) of the same compound?
A: 2

Q: What about the MIC [10] of the same compound?
A: 0.5 µg/mL (≈ 0.32 µM)

Q: And the Ratio (Clostridioides difficile [11])?
A: 2

Q: And the Ratio (Clostridioides difficile [12])?
A: 2

Q: What about the MIC (Clostridioides difficile [13]) of the same compound?
A: 0.25 µg/mL (≈ 0.16 µM)
